Data: ChEMBL document CHEMBL1123829, “Resolved cis-10-hydroxy-4-n-propyl-1,2,3,4,4a,5,6,10b- octahydrobenzo[f]quinoline : central serotonin stimulating properties” (1987)
Activity calls are given as the source filed them. No cut-off for these calls is given here.

Columns and labels:
Rattus norvegicus [1] = species on record: Rattus norvegicus; assay: Compound was tested for Dopa accumulation in limbic system (brain) of reserpinized rat; I = Inactive; type: functional, organism-based
Rattus norvegicus [2] = species on record: Rattus norvegicus; assay: Compound was tested for Dopa accumulation in hemispheres (brain) of reserpinized rat; I = Inactive; type: functional, organism-based
Rattus norvegicus [3] = species on record: Rattus norvegicus; assay: Compound was tested for 5-HTP accumulation in hemispheres (brain) of reserpinized rat.; type: functional
Method in brief: (§1)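 Male Sprague-Dawley rats (200–300 g), pretreated with reserpine in glacial acetic acid/5.5% glucose. Compounds were given sc in saline at neutral pH. 5-HTP in striatum, limbic system or hemispheres was measured by HPLC with electrochemical detection. Dose-response curves used 4–6 dose levels per substance and region, with 95% confidence limits by modified probit analysis.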

Rattus norvegicus [4] = species on record: Rattus norvegicus; assay: Compound was tested for 5-HTP accumulation in limbic system (brain) of reserpinized rat.; type: functional; method in brief: as §1
Rattus norvegicus [5] = species on record: Rattus norvegicus; assay: Compound was tested for 5-HTP accumulation in corpus striatum (brain) of reserpinized rat.; type: functional; method in brief: as §1
Rattus norvegicus [6] = species on record: Rattus norvegicus; assay: Compound was tested for Dopa accumulation in corpus striatum(brain) of reserpinized rat; I = Inactive; type: functional, organism-based
Rattus norvegicus [7] = assay: Compound was tested for Dopa accumulation in hemispheres (brain) of reserpinized rat; A partial agonistic response at a dose of 50 uM/kg; type: functional, organism-based; settings: filed as partial agonist
Rattus norvegicus [8] = assay: Compound was tested for Dopa accumulation in corpus striatum(brain) of reserpinized rat; A partial agonistic response at a dose of 25 uM/kg; type: functional, organism-based; settings: filed as partial agonist
Rattus norvegicus [9] = assay: Compound was tested for 5-HTP accumulation in corpus striatum(brain) of reserpinized rat; A partial agonistic response at a dose of 25 uM/kg; type: functional, organism-based; settings: filed as partial agonist
Rattus norvegicus [10] = assay: Compound was tested for 5-HTP accumulation in limbic system(brain) of reserpinized rat; A partial agonistic response at a dose of 12.5 uM/kg; type: functional, organism-based; settings: filed as partial agonist
Rattus norvegicus [11] = assay: Compound was tested for 5-HTP accumulation in hemispheres (brain) of reserpinized rat; A partial agonistic response at a dose of 50 uM/kg; type: functional, organism-based; settings: filed as partial agonist
Rattus norvegicus [12] = assay: Compound was tested for Dopa accumulation in limbic system(brain) of reserpinized rat; A partial agonistic response at a dose of 12.5 uM/kg; type: functional, organism-based; settings: filed as partial agonist
Rattus norvegicus [13] = species on record: Rattus norvegicus; assay: Compound was tested for 5-HTP accumulation in limbic system(brain) of reserpinized rat; type: functional; method in brief: as §1
Rattus norvegicus [14] = species on record: Rattus norvegicus; assay: Compound was tested for 5-HTP accumulation in hemispheres (brain) of reserpinized rat; type: functional; method in brief: as §1
Rattus norvegicus [15] = species on record: Rattus norvegicus; assay: Compound was tested for 5-HTP accumulation in corpus striatum(brain) of reserpinized rat; type: functional; method in brief: as §1
Rattus norvegicus [16] = species on record: Rattus norvegicus; assay: Compound was tested for Dopa accumulation in limbic system(brain) of reserpinized rat; I = Inactive; type: functional, organism-based
Rattus norvegicus [17] = species on record: Rattus norvegicus; assay: Compound was tested for 5-HTP accumulation in corpus striatum(brain) of reserpinized rat.; type: functional; method in brief: as §1
Rattus norvegicus [18] = species on record: Rattus norvegicus; assay: Compound was tested for 5-HTP accumulation in hemispheres (brain) of reserpinized rat; I = Inactive; type: functional; method in brief: as §1
Rattus norvegicus [19] = species on record: Rattus norvegicus; assay: Compound was tested for 5-HTP accumulation in limbic system(brain) of reserpinized rat.; type: functional; method in brief: as §1

For `CCCN(CCC)[C@@H]1CCc2cccc(O)c2[C@@H]1C`, the ED50 (Rattus norvegicus [1]) was “inactive”, the ED50 (Rattus norvegicus [2]) was “inactive” and the ED50 (Rattus norvegicus [3]) was 0.09 µmol/kg. The ED50 (Rattus norvegicus [4]) was 0.09 µmol/kg, the ED50 (Rattus norvegicus [5]) was 0.04 µmol/kg and the ED50 (Rattus norvegicus [6]) was “inactive”.

`CCCN1CCCC2c3c(O)cccc3CCC21` (centres undefined) was tested, and the ED50 (Rattus norvegicus [7]) was “Partial agonist”, the ED50 (Rattus norvegicus [8]) was “Partial agonist” and the ED50 (Rattus norvegicus [9]) was “Partial agonist”. The ED50 (Rattus norvegicus [10]) was “Partial agonist”, the ED50 (Rattus norvegicus [11]) was “Partial agonist” and the ED50 (Rattus norvegicus [12]) was “Partial agonist”.

`CCCN1CCCC2c3c(O)cccc3CCC21` (stereo in doubt) [listing 1 of 2 here] gave an ED50 (Rattus norvegicus [13]) of 2.57 µmol/kg, an ED50 (Rattus norvegicus [14]) of 3.47 µmol/kg and an ED50 (Rattus norvegicus [15]) of 3.63 µmol/kg.

In the case of `CCCN1CCCC2c3c(O)cccc3CCC21` (stereo in doubt) [listing 2 of 2 here], the ED50 (Rattus norvegicus [2]) is reported as “inactive”, the ED50 (Rattus norvegicus [16]) is reported as “inactive” and the ED50 (Rattus norvegicus [6]) is reported as “inactive”.

`CCCN1CCCC2c3c(O)cccc3CCC21` (stereo in doubt; 4) [listing 1 of 2 here] gave an ED50 (Rattus norvegicus [17]) of 3.4 µmol/kg, an ED50 (Rattus norvegicus [18]) of 4.5 µmol/kg and an ED50 (Rattus norvegicus [19]) of 3.4 µmol/kg.

For `CCCN1CCCC2c3c(O)cccc3CCC21` (stereo in doubt; 4) [listing 2 of 2 here], the ED50 (Rattus norvegicus [2]) was “inactive”, the ED50 (Rattus norvegicus [16]) was “inactive” and the ED50 (Rattus norvegicus [6]) was “inactive”.
